SIRT5 inh: SIRT5 desuccinylase inhibitors, primary screen, biochemical, fluorescence imaging, single point, set 5; NAD-dependent protein deacylase sirtuin-5, mitochondrial (Homo sapiens), Q9NXA8; Purified SirT5, succinyl-peptide AMC, trypsin-coupled fluorescence; inhibition, % at 15 µM; actives 1.1% (n = 330,000); AID 652115, 2013; in the data active = inhibition above about 15%
Target sequence (Q9NXA8 whole entry, looked up): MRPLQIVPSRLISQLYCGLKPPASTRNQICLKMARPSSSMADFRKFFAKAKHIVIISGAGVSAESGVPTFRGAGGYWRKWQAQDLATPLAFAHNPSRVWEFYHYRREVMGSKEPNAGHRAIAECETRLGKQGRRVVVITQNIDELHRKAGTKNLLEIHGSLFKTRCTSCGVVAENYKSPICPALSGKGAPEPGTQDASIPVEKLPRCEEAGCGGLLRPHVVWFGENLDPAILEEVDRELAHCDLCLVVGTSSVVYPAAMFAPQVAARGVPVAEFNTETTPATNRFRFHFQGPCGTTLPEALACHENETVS
PGC1a acetyl inh: inhibitors of PGC1a acetylation signal, primary screen, cell-based, U2OS, AlphaScreen, inhibitor mode | inhibition, % at 15.6 µM | actives 0.17% (n = 350,000) | AlphaScreen anti-acetyl-lysine; with virally co-expressed GCN5 acetyltransferase;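 active = every replicate shows inhibition of at least 40%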
FN deposition inh: inhibitors of fibronectin matrix deposition, primary screen, AH1F cells, Alexa488-fibronectin fluorescence, plate reader; AH1F fibroblasts, overnight; inhibition, % at 12.6 µM; actives 0.086% (n = 350,000);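 active = mean inhibition across replicates of 30% or more, regardless of how many single replicates reach that level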
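Assay system: AH1F fibroblast monolayer, labelled fibronectin deposition. Amount: 10000 cells per well. Also added: labelled fibronectin 24 nM. Compound: single-point pinned compound. Incubation: cell attachment 1 h, compound and FN exposure overnight. Detection: fluorescence after three HBSS washes, excitation 485 nm, emission 525 nm. Read-out: inhibition of fibronectin deposition signal.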
ERAP1 inh: human ERAP1 aminopeptidase inhibitors, primary screen, biochemical, single point, plate reader | recombinant ERAP1, Leu-AMC fluorescence, 60 min | actives 0.15% (n = 340,000) | Endoplasmic reticulum aminopeptidase 1 (Homo sapiens), Q9NZ08 | inhibition, % at 10.7 µM | AID 652197, 2013;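 active = mean replicate inhibition of at least 30%, or all replicates individually reaching that 30% level; inactive = mean below 30% and not every replicate reaching it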
FGF22 binding: binders of human FGF22 protein, primary screen, FGF22 synaptogenesis inhibitor project, biophysical, thermal shift, single point | Fibroblast growth factor 22 (Homo sapiens), Q9HCT0 | recombinant FGF22 thermal shift, SYPRO orange fluorescence; percent of sucrose octasulfate shift, DMSO zero | actives 1.5% (n = 340,000) | AID 651658, 2012 | activity (Tm shift, normalised), % at 9.99 µM;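 active = mean Tm shift, scaled 0 neutral to 100 positive control, at about 1.3% or above, every replicate too, limit read from the data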
Target sequence (Q9HCT0 whole entry, looked up): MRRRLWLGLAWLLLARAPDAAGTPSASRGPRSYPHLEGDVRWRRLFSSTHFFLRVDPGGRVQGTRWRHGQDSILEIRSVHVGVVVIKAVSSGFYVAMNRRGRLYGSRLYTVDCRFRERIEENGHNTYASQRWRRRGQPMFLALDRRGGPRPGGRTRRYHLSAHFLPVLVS
A number is an active result; - = inactive; . = not tested or not shown. Only some compounds are listed: those with a hit (about 2.2% of all), similar ones and a draw of the others.

SMILES	SIRT5 inh	PGC1a acetyl inh	FN deposition inh	ERAP1 inh	FGF22 binding
CCCCNC(=O)CCN1N=C(c2ccccc2)CCC1=O	-	-	-	-	-
COCCCn1c(C(=O)NCCN2CCOCC2)cc2c(=O)n3ccccc3nc21	-	.	-	41.7	-
CN1CCN(C(=O)C[C@H]2CC[C@H]3[C@@H](COC[C@@H](O)CN3Cc3ccc4c(c3)OCO4)O2)CC1	-	-	-	-	-
CCC(C)NC(=O)C(Sc1ccccc1)c1ccccc1 (stereo not given)	-	.	-	-	43.0
COc1ccc(C(=O)NC(=S)NNC(=O)c2ccc(NC(C)=O)cc2)cc1Br	-	-	-	-	43
CN1[C@@H]2Cn3c(ccc(-c4ccccc4)c3=O)[C@H]1[C@@H](C(=O)NC1CCCCC1)[C@@H]2CO	-	.	.	-	-
CCCCNC(=O)CN1C(=O)NC(CCc2ccccc2)C1=O (stereo not given)	-	.	-	-	43.0
COc1ccc(NC(=O)CN(c2ccc(Cl)cc2)S(C)(=O)=O)cc1OC	25	-	-	-	-
O=C1C=CC(=O)N1CCCCCCN1C(=O)C=CC1=O	.	.	48	.	.
CC(=O)N1N=C(c2cccc(NS(C)(=O)=O)c2)CC1c1cccs1 (stereo not given)	23.1	-	-	-	-
CNC(=O)C[C@@H]1CC[C@@H]2[C@H](COc3ccc(NC(=O)c4cscn4)cc3C(=O)N2C)O1	.	-	-	.	-
CCCNC(=O)[C@@H]1[C@@H](CO)[C@@H]2Cn3c(ccc(-c4ccccc4F)c3=O)[C@@H]2N1C(C)=O	-	-	.	-	.
COc1cc(/C=C/C(=O)OCC(=O)N2CC(=O)Nc3ccccc32)ccc1O	15	.	-	.	-
CS(=O)(=O)N1CC2(C1)[C@H](c1ccccc1)[C@@H](CO)N2Cc1ccccn1	-	-	.	-	-
Cc1cccc(OCC(=O)NNC(=O)C2CCCCC2C(=O)O)c1 (stereo not given)	37	-	-	-	-
CCC(NS(=O)(=O)c1ccc(C)cc1)C(=O)O (stereo not given)	.	-	-	.	.
CN(CC(=O)Nc1c(Cl)cccc1Cl)CC(=O)N(C)C1(C#N)CCCCC1	.	-	-	-	43
CC1=C(C(=O)N2CCOCC2)CC(CC(=O)NC2CC2)C(=O)N1CCC1=CCCCC1 (stereo not given)	17	-	-	.	-
COc1cc(/C=C/C(=O)OCC(=O)NCCc2ccccc2)cc(OC)c1OC	-	.	-	-	43.6
CCN(CC)CCN(CC(=O)N(C1CCCCC1)C1CCCCC1)C(=O)c1cccnc1	-	-	-	-	44
Cc1ccc(S(=O)(=O)Nc2ccc3c(c2)C(=O)N([C@H](C)CO)C[C@@H](C)[C@@H](CN(C)S(=O)(=O)c2ccccc2)OCCCC[C@@H](C)O3)cc1	21	-	-	-	.
O=C(O)COc1ccccc1/C=C1\SC(=S)N(/N=C/c2ccccc2O)C1=O	.	-	-	.	.
COc1cc(C(=O)NCCc2ccc3c(c2)OCO3)cc(OC)c1OC	.	-	-	-	44
Cc1ccc(NC(=O)O/N=C/c2ccc(F)cc2)cc1	-	-	-	-	-
COc1ccc(/C=C(\NC(=O)c2ccccc2)C(=O)OCC2CCCN3CCCCC23)cc1OC (stereo not given)	-	.	-	-	43.8
SMILES	SIRT5 inh	PGC1a acetyl inh	FN deposition inh	ERAP1 inh	FGF22 binding
Cc1nc(Nc2nc3ccccc3o2)nc(C)c1C	-	.	-	-	44
CNC(=O)C[C@H]1C(=O)N(CCc2ccccc2)C[C@@H]1c1ccc(OC)cc1	-	-	-	-	-
CC(C)CC#Cc1cnc2c(c1)C(=O)N([C@H](C)CO)C[C@@H](C)[C@@H](CN(C)S(=O)(=O)c1cn(C)cn1)O2	-	-	-	-	-
O=C(O)c1ccc(Cn2cnc3sc4c(c3c2=O)CCCC4)cc1	-	-	-	-	43
Cc1ccc(S(=O)(=O)N[C@@H]2CC[C@H](CCNC(=O)C3CCCC3)O[C@H]2CO)cc1	-	-	-	-	-
Cc1ccc(S(=O)(=O)Nc2cccc3c2O[C@@H](CN(C)S(=O)(=O)c2cn(C)cn2)[C@@H](C)CN([C@@H](C)CO)C3=O)cc1	.	-	.	.	.
Cc1ccc(S(=O)(=O)Nc2ccc3c(c2)C(=O)N([C@@H](C)CO)C[C@@H](C)[C@H](CN(C)CC2CCCCC2)OCCCC[C@H](C)O3)cc1	-	-	.	-	-
Cc1ccc(S(=O)(=O)Nc2ccc3c(c2)C(=O)N([C@@H](C)CO)C[C@H](C)[C@@H](CN(C)C(=O)Nc2ccc(C(F)(F)F)cc2)OCCCC[C@H](C)O3)cc1	17	-	-	-	-
Cc1ccc(-c2cnc3c(c2)C(=O)N([C@@H](C)CO)C[C@@H](C)[C@@H](CN(C)C(=O)c2ccccc2)O3)cc1	-	-	-	-	-
CC(C)(C)c1ccc(-c2nc(N)nc(N)n2)cc1	-	-	-	.	-
COC(=O)c1c(NC(C)=O)sc2c1CCN(Cc1ccccc1)C2	18	-	-	-	-
O=C(COc1cccc2ccccc12)N/N=C/c1ccncc1	-	-	-	-	43.2
C[C@@H]1CN([C@H](C)CO)C(=O)c2c(c3ccccc3n2C)-c2ccccc2CO[C@H]1CN(C)Cc1ccc2c(c1)OCO2	-	-	-	-	-
COCc1cn(CC[C@@H]2CC[C@H](NC(=O)Nc3ccc(Cl)cc3)[C@@H](CO)O2)nn1	-	-	.	-	-
Cc1noc(C)c1NC(=O)Nc1ccc2c(c1)C(=O)N([C@H](C)CO)C[C@@H](C)[C@@H](CN(C)Cc1ccc(C(F)(F)F)cc1)OCCCC[C@H](C)O2	-	-	.	-	-
CCNC(=O)[C@@H]1[C@@H](CO)[C@@H]2Cn3c(ccc(-c4ccccc4F)c3=O)[C@@H]2N1CC	-	.	.	-	-
CC(C)C(=O)Nc1nnc(SCC(=O)Nc2ccc3c(c2)OCCO3)s1	-	-	-	-	1.4
CCCNC(=O)Nc1ccc2c(c1)OC[C@@H](C)N(C(=O)CC)C[C@H](C)[C@H](OC)CN(C)C2=O	-	-	.	-	-
O=C(/C=C/c1c(Cl)nc2ccccn12)Nc1ccc(F)cc1	-	-	-	-	44
O=C(NCc1ccc2c(c1)OCO2)C(=O)NCC1OCCN1S(=O)(=O)c1ccc(Cl)cc1 (stereo not given)	22	-	-	-	-
C[C@H]1CN([C@@H](C)CO)C(=O)c2cc(NC(=O)CCC(F)(F)F)ccc2O[C@H]1CN(C)C	17	-	.	-	-
C/C=C/c1ccc([C@@H]2[C@H](CO)N3C(=O)CN(Cc4ccc(F)cc4)C[C@@H]23)cc1	-	-	-	-	.
Clc1cccc(Cc2c(-c3cccc(Br)c3)nc3c4ccccc4ccn23)c1	.	.	-	-	43.3
CC(C)CNC(=O)[C@@]1(C)c2ccccc2C(=O)N(Cc2ccccc2)[C@H]1c1ccc(CO)cc1	-	-	.	-	-
